Screening results deposited in PubChem by Broad Institute.
An excerpt weighted towards active compounds, which were near 2.9% of everything screened.
Cneo AK release: Cryptococcus neoformans lysis via adenylate kinase release | lysis activity, % at 15 µM | C. neoformans lysis, adenylate kinase release luminescence, 4 h; normalised: neutral wells 0, clomiphene wells 100 | 360,000 compounds, 0.2% hits;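 active = mean lysis activity across replicates of at least 80%, whatever share of replicates individually reach that level; inactive = mean lysis activity below 80%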
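Schedule: static 4 h at 37 °C with compound, 1 h detection; system: C. neoformans cells; benchmarks: Clomiphene as positive control; buffer or medium: fresh YPD medium; measure: luminescence rise reflecting yeast cell lysis; measured by: luminescent adenylate kinase detection reagent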
Ecoli rRNA inh: inhibitors of bacterial rRNA selective over humanized ribosomes | 350,000 compounds, 1.6% hits | GFP signal change (wild-type ribosome), % (test concentration not listed) | AID 720706 | E. coli WT GFP vs humanized-ribosome RFP mutants, fluorescence, 24 h; stronger effect = lower value; DMSO median 0, no signal -100;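 active = significant combined selectivity score with lowered wild-type GFP, culture density cut under 30%, mutant RFP and density less affected; inactive = any of these conditions unmet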
Vif inh: blocks HIV Vif function; HEK293T cells, Vif self-association by quenched fluorescence, imaging, 24 h; inhibition, % at 7.49 µM; 340,000 compounds, 0.35% hits; AID 602346; in the data active = inhibition above about 50%, passing the limit was not always enough
FGF22 binding: shifts melting point of recombinant human FGF22 | Q9HCT0 | recombinant FGF22 thermal shift, SYPRO orange fluorescence; percent of sucrose octasulfate shift, DMSO zero | activity (Tm shift, normalised), % at 9.99 µM | 340,000 compounds, 1.5% hits | AID 651658;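 active = mean Tm shift, scaled 0 neutral to 100 positive control, at about 1.3% or above, every replicate too, limit read from the data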
Target sequence (Q9HCT0 whole entry, looked up): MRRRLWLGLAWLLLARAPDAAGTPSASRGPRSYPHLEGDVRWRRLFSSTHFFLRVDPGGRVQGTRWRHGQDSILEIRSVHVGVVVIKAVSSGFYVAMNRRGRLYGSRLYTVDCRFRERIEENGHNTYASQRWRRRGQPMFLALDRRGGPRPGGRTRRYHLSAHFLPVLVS
PglD DTNB: PglD (C. jejuni) enzyme inhibition. 360,000 compounds, 0.098% hits. inhibition, % at 12.5 µM. purified PglD enzyme, DTNB colorimetric CoA detection; in the data active = inhibition above about 16%, passing the limit was not always enough
PGC1a acetyl inh: lowers PGC1a acetylation signal in U2OS cells; AlphaScreen anti-acetyl-lysine; with virally co-expressed GCN5 acetyltransferase; inhibition, % at 15.6 µM; 350,000 compounds, 0.17% hits; AID 651687;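 active = every replicate shows inhibition of at least 40%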;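 note: 0% = neutral control wells and 100% = positive control wells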
* = called active by the depositor; nt = not tested or not shown; + = active, no number.

SMILES	Cneo AK release	Ecoli rRNA inh	Vif inh	FGF22 binding	PglD DTNB	PGC1a acetyl inh
CCOC(=O)/C(=C\c1cccnc1)C(=O)c1cc(C(C)=O)c(Nc2ccccc2)s1	-1	nt	-9	nt	-7	84*
COc1cc(NCc2ccccc2)c2ncn(C(C)C)c2c1	6	-23	-13	1	0	3
CN(C)CCCn1c(=O)n(C2CCCCC2)c(=O)c2c3c(sc21)CCCCC3	88*	0	12	0	-3	3
O=C(O)Cc1cc(=O)[nH]n(-c2ccccc2)c1=O	1	8	5	0	-5	-3
CCOC(=O)Nc1ccc(NCc2ccc(F)cc2)nc1N	0	nt	+	0	-5	-13
CC(C)c1ccc2occ(-c3nn[nH]n3)c(=O)c2c1	nt	4	-13	44*	nt	5
CCS(=O)(=O)N1CCCCN2[C@@H](CO)[C@@H](c3ccc(C#CC(C)(C)O)cc3)[C@@H]2C1	1	4	nt	0	-2	8
C[C@H](CO)N1C[C@H](C)[C@@H](CN(C)C(=O)C2CCC2)Oc2cc(C#C[C@@H](C)O)ccc2S1(=O)=O	0	2	nt	0	4	12
C[C@H]1CN([C@@H](C)CO)C(=O)Cc2cc(NC(=O)C3CC3)ccc2O[C@@H]1CN(C)Cc1ccc(Cl)c(Cl)c1	-1	-8	nt	-1	-2	4
CCOC(=O)/C=C(\C)N1N=C(c2ccccc2)CC1c1ccccc1 (stereo not drawn)	nt	-46	3	43*	nt	-6
CC(C)NC(=O)N(C)C[C@@H]1OCCCC[C@H](C)Oc2ccc(NC(=O)Cc3ccccc3)cc2C(=O)N([C@H](C)CO)C[C@H]1C	101*	8	nt	1	-2	0
COc1ccc(CN(C)C[C@@H]2OCCCC[C@@H](C)Oc3ccc(N(C)C)cc3C(=O)N([C@H](C)CO)C[C@H]2C)cc1	3	2	nt	-1	-1	-22
CCc1nnc(NC(=O)c2ccc(OCc3c(C)noc3C)c(OC)c2)s1	0	9	14	43*	2	nt
CCOC(=O)CCc1c(C)c2ccc(OCC(=O)OC(C)C)cc2oc1=O	3	nt	nt	nt	1	nt
CCOC(=O)CSc1cc(C)nc2ccc(OC)cc12	nt	4	-3	43*	nt	-17
C/C=C/c1ccc([C@H]2[C@H](CO)N(S(=O)(=O)Cc3ccccc3)C23CN(C(=O)C2CCOCC2)C3)cc1	nt	1	nt	nt	nt	nt
CCOC(=O)[C@@H]1[C@H]2COc3cc(OC)ccc3[C@@H]2N2C(=O)N(c3ccc(F)cc3)C(=O)[C@]12C	1	12	-1	44*	-6	nt
C[C@@H]1CN([C@@H](C)CO)C(=O)c2cccc(NS(=O)(=O)c3ccccc3)c2O[C@H]1CN(C)Cc1ccc(C(F)(F)F)cc1	1	4	nt	0	-4	-4
COc1ccc(CNC(=S)NCc2ccc(OC(C)C)cc2)cc1	13	-17	-1	43*	nt	9
COc1cccc(F)c1C(C[N+](=O)[O-])c1c(N)n(C)c(=O)n(C)c1=O (stereo not drawn)	1	-24*	28	0	-4	7
COc1ccc(NCC(=O)N/N=C/c2c(C)nn(Cc3ccccc3)c2Cl)cc1	-2	-14*	-2	0	4	1
C[C@@H]1CN([C@@H](C)CO)S(=O)(=O)c2ccc(C#C[C@@H](C)O)cc2O[C@@H]1CN(C)C(=O)C1CCCCC1	105*	1	nt	0	5	6
CN1c2ccccc2C(C)(C)C12C=Nc1c(ccc3ccccc13)O2 (stereo not drawn)	nt	nt	5	nt	nt	-25
O=C(NCc1ccccc1)N1CCN(c2ccccc2F)CC1	0	nt	-4	nt	-1	2
Cc1ccc(CNS(=O)(=O)c2ccc([N+](=O)[O-])cc2)cc1	-1	16	3	0	-6	17
SMILES	Cneo AK release	Ecoli rRNA inh	Vif inh	FGF22 binding	PglD DTNB	PGC1a acetyl inh
CO[C@@H]1CC[C@H]2CCOc3c(C#N)cccc3C(=O)N(C)C[C@H](C)C(=O)N(C)C[C@H]1O2	62	2	nt	0	4	7
O=c1c(Br)ccc(Br)cc1Br	-1	-48	168*	0	-3	nt
C#CCN1CCc2onc(-c3ccccc3OC)c2C1=O	-1	8	-7	43*	3	6
O=C(COC(=O)c1ccc(-c2ccc([N+](=O)[O-])cc2)o1)NC(=O)NC12CC3CC(CC(C3)C1)C2	nt	-4	-3	0	nt	nt
COCCCNC(=O)CN(CCc1ccccc1)S(=O)(=O)c1ccc(C)cc1	1	-1	23	44*	nt	-11
Cc1cc(C(=O)CN2C(=O)NC3(CCC(C)CC3)C2=O)c(C)n1C (stereo not drawn)	-1	9	1	43*	-2	4
Nc1ncnc2c1ncn2C1OC(COP(=O)(O)O)C(O)C1O (stereo not drawn)	1	nt	66*	0	-6	-4
CCn1c(COc2cccc(OC)c2)nnc1SCC(=O)NC1CCCC1	-1	0	51*	0	-4	18
COc1ccc(/C=C/C(=O)Nc2cc(S(=O)(=O)N3CCOCC3)ccc2N2CCCC2)cc1OC	nt	-22*	-4	43*	nt	-13
COc1cc(/C=C2/SC(=S)N(Cc3ccccc3)C2=O)ccc1OCC(=O)O	3	-6	1	0	-7	nt
O=C(c1ccccc1F)N1C[C@@H]2[C@H](c3ccccc31)[C@H](CO)N2C(=O)c1cccnc1	52	1	nt	0	-2	1
C/C(=N\NC(=O)c1cccc(F)c1)c1cccc(NC(=O)c2ccc(F)cc2)c1	nt	nt	-2	43*	nt	nt
CCN1/C(=C2/SC(=S)N(NC(C)=O)C2=O)Sc2ccc(OC)cc21	0	10	71*	0	-21	nt
COc1cc(/C=N/NC(=O)c2ccc(O)cc2)ccc1Oc1ccc([N+](=O)[O-])cn1	nt	-7	1	44*	nt	nt
C[C@@H]1CN([C@H](C)CO)C(=O)c2cc(NC(=O)c3ccncc3)ccc2O[C@H]1CN(C)S(C)(=O)=O	-5	5	nt	0	0	7
CCN(CC)CCNC(=O)C12CC3CC(C)(CC(C)(C3)C1)C2	0	nt	68*	nt	-2	0
COc1ccc(C(=O)O)cc1S(=O)(=O)Nc1cc(Cl)ccc1N1CCOCC1	-2	2	-4	0	-3	-9
Cc1noc(C)c1S(=O)(=O)Nc1ccc2c(c1)C(=O)N([C@@H](C)CO)C[C@@H](C)[C@H](CN(C)Cc1ccc3c(c1)OCO3)OCCCC[C@H](C)O2	101*	0	nt	0	1	1
CCOc1ccc(CCNC(=O)CCOc2cc(C)ccc2C)cc1OCC	-1	4	-7	1.9*	-1	nt
O=S(=O)(c1ccc(F)cc1)N1CCCC1	2	13	8	0	2	5
C[C@@H]1CCCCO[C@H](CN(C)Cc2ccc(Cl)c(Cl)c2)[C@@H](C)CN([C@@H](C)CO)C(=O)c2cc(N(C)C)ccc2O1	11	-2	nt	-1	-7	-10
Cc1cc(C)nc(N/N=C/C(Cl)=C/c2ccccc2)n1	nt	-26*	-1	0	nt	-9
CCC(=O)N1[C@@H]2c3cccc(=O)n3C[C@H]1[C@H](CO)[C@H]2C(=O)NCc1ccccc1	93*	2	nt	0	-1	nt
